Molecules are shown by their SMILES. Calls of active or inactive are those of the source. No cut-off for these calls is given here.

Data set [1] relates to Mycobacterium tuberculosis. Description: Inhibition of Mycobacterium tuberculosis TMP kinase using 0.05 dTMP and 0.5 mM MgATP by measuring NADH consumption at 20 uM by coupled spectrophotometric assay. The method in brief: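 Recombinant M. tuberculosis TMP kinase; activity at 30 °C by NADH consumption at 340 nm in a pyruvate kinase/lactate dehydrogenase/nucleoside diphosphate kinase coupled assay (2 units each). Medium: 50 mM Tris-HCl pH 7.4, 50 mM KCl, 2 mM MgCl2, 0.2 mM NADH, 1 mM phosphoenolpyruvate. ATP held at 0.5 mM and dTMP at 0.05 mM; compound at 20 μM.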

The target in data set [2] is T1, Inosine-5'-monophosphate dehydrogenase (Pseudomonas aeruginosa (strain ATCC 15692 / DSM 22644 / CIP 104116 / JCM14847 / LMG 12228 / 1C / PRS 101 / PAO1), UniProt Q9HXM5).
T1 sequence (Q9HXM5 whole entry): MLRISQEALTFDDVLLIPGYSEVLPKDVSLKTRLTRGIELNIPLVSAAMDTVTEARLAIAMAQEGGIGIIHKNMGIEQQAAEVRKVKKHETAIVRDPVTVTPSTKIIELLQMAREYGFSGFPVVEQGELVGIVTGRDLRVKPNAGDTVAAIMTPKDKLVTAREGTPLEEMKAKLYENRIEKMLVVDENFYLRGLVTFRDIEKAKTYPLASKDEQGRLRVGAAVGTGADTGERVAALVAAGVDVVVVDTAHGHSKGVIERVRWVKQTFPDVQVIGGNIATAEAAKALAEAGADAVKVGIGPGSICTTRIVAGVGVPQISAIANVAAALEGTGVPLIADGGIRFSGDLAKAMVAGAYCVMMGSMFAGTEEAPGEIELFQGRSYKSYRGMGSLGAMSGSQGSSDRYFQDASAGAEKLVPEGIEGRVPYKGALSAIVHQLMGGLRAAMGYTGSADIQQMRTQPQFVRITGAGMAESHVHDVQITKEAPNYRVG
Kind of data set: Inhibition of Pseudomonas aeruginosa IMPDH extracted form Escherichia coli BL21 (DE3)pDIA17 assessed as formation of NADH. Particulars: read-out: I50.

The test system of a further data set is Pseudomonas aeruginosa. Description: Inhibition of Pseudomonas aeruginosa IMPDH delta Bateman domain extracted form Escherichia coli BL21 (DE3)pDIA17 assessed as formation of NADH at 50 uM relative to control. The method, boiled down: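 Bateman-domain-deleted IMPDH (E. coli or P. aeruginosa), His-tagged, made in E. coli BL21(DE3)/pDIA17. NADH formation at 340 nm, 30 °C, 0.2 mM IMP, 0.4 mM NAD⁺, 0.2 mM MgATP, 2 mM MgCl₂. Buffer: ec Tris-HCl 50 mM pH 9, KCl 100 mM; pa Tris-HCl 50 mM pH 8, KCl 100 mM. Compound 50 μM; % inhibition relative to uninhibited enzyme.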

For a further data set, the system named is Staphylococcus aureus. Kind of data set: Inhibition of Staphylococcus aureus IMPDH extracted form Escherichia coli BL21 (DE3)pDIA17 assessed as formation of NADH at 50 uM relative to control. The method in brief: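 His-tagged wild-type IMPDH (E. coli, P. aeruginosa or S. aureus) made in E. coli BL21(DE3)/pDIA17, purified by metal-affinity then gel filtration. NADH formation followed at 340 nm, 30 °C, with 0.2 mM IMP, 0.4 mM NAD⁺, 0.2 mM MgATP, 2 mM MgCl₂. Buffers: pa Tris-HCl 50 mM pH 8; ec Tris-HCl 50 mM pH 8, KCl 50 mM; sa Na₂CO₃ 50 mM pH 9.2, KCl 20 mM. Compound at 50 μM; % inhibition vs compound-free activity.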

Data set [3] can be described thus: Metabolic stability in mouse liver microsomes assessed as recovery in presence of NADPH measured after 120 mins. The format is ADME, Microsome. Particulars: read-out: Drug recovery. On the technique in general: Liver microsomes are vesicles of endoplasmic reticulum, rich in cytochrome P450 enzymes.
For data set [4], the target named is T2, Inosine-5'-monophosphate dehydrogenase (Pseudomonas aeruginosa (strain ATCC 15692 / DSM 22644 / CIP 104116 / JCM14847 / LMG 12228 / 1C / PRS 101 / PAO1)) (UniProt Q9HXM5).
T2 sequence (whole entry): T1 sequence (Q9HXM5 whole entry)
Kind of data set: Non-competitive inhibition of Pseudomonas aeruginosa IMPDH in presence of 2 mM NAD+ by Michaelis-Menten equation. The method in brief: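 Steady-state kinetics of P. aeruginosa ΔBateman IMPDH: initial rates (NADH at 340 nm, 30 °C, Tris-HCl 50 mM pH 8, KCl 100 mM) measured across variable IMP at saturating 2 mM NAD⁺, without or with several inhibitor concentrations; data from at least three experiments fitted to Michaelis–Menten and shown as Lineweaver-Burk plots.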

A short description of data set [5]: Inhibition of Escherichia coli IMPDH delta Bateman domain extracted form Escherichia coli BL21 (DE3)pDIA17 assessed as formation of NADH. Particulars: read-out: I50. The method in brief:
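Bateman-domain-deleted IMPDH (E. coli or P. aeruginosa) from E. coli BL21(DE3)/pDIA17; NADH at 340 nm, 30 °C, 0.2 mM IMP, 0.4 mM NAD⁺, 0.2 mM MgATP, 2 mM MgCl₂; buffers as per variant (ec Tris-HCl pH 9/KCl 100 mM; pa Tris-HCl pH 8/KCl 100 mM). I50 by dose-response logistic fit, at least three experiments.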

For `CC(C)(NC(=O)Nc1ccc(Cl)c([N+](=O)[O-])c1)c1cccc(-c2c[nH]cn2)c1`, the inhibition result in data set [1] is “inactive”. The values for the IC50 in data set [2] and in data set [5] were 100 nM and 4.26 µM, respectively. The inhibition in the data set on Pseudomonas aeruginosa stood at 99%; in the data set on Staphylococcus aureus, 89%. In addition, the remaining at 2 h in data set [3] was over 95%. Moreover, the inhibition entry in data set [4] is “Active”.

As usually defined, the inhibition is the share of the control response that was lost under treatment.

These data come from ChEMBL document CHEMBL6083235, “Synthesis, evaluation and mechanistic insights of novel IMPDH inhibitors targeting ESKAPEE bacteria” (Eur J Med Chem, 2024).
